Results on seven compounds are retold here after ChEMBL document CHEMBL1146476, “Structure-activity relationships of ring C-secotaxoids. 1. Acylative modifications” (J Nat Prod, 2004).

A word on the IC50: it is the concentration at which inhibition is half-maximal. High values mean lower potency, low ones higher potency.

Assay [1] concerns MCF7. The experiment in a line: Cytotoxicity against human MCF7 cells after 72 hrs by SRB assay. The assay is classed as functional, cell-based. Particulars: MCF7, 72 h.
In assay [2] the test system is MCF7. Kind of assay: Cytotoxicity against human multidrug-resistant MCF7 cells after 72 hrs by SRB assay. The assay is classed as functional, cell-based. Particulars: MCF7, 72 h. The essentials:
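Monolayer cultures kept in RPMI-1640 with 5% FCS, 5% NuSerum IV, 20 mM HEPES, 2 mM L-glutamine at 37 °C, 5% CO2. Cells seeded at 800-1500/well and allowed to attach 15-18 h, then given 10 concentrations spanning 5 logs (DMSO stock diluted in RPMI-1640/10 mM HEPES) for 72 h. Fixed with cold TCA, stained with 0.4% SRB, OD 570 nm. Sigmoid-Emax nonlinear regression fit.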
(In general: Sulforhodamine B stains cellular protein and so reports cell mass.)

As for `CC(=O)O[C@@]1([C@@H]2/C(C)=C(/O)C(=O)C3=C(C)[C@@H](OC(=O)[C@H](O)[C@H](CC(C)C)NC(=O)OC(C)(C)C)C[C@@](O)([C@H]2OC(=O)c2ccccc2)C3(C)C)CO[C@@H]1CCO`, the IC50 in assay [1] stood at 0.014 µM; in assay [2], 1.64 µM.
Take `CC(=O)O[C@@]1([C@@H]2/C(C)=C(/OC(=O)OC(C)(C)C)C(=O)C3=C(C)[C@@H](OC(=O)[C@H](O)[C@H](CC(C)C)NC(=O)OC(C)(C)C)C[C@@](O)([C@H]2OC(=O)c2ccccc2)C3(C)C)CO[C@@H]1CCOC(=O)OC(C)(C)C`: the half-inhibitory concentration (IC50) came to 0.051 µM in assay [1] and 0.736 µM in assay [2].
As to `CC(=O)OCC[C@H]1OC[C@@]1(OC(C)=O)[C@@H]1/C(C)=C(/OC(C)=O)C(=O)C2=C(C)[C@@H](OC(=O)[C@H](O)[C@H](CC(C)C)NC(=O)OC(C)(C)C)C[C@@](O)([C@H]1OC(=O)c1ccccc1)C2(C)C`, the half-inhibitory concentration (IC50) in assay [1] is 0.036 µM; in assay [2], 0.956 µM.
Taken in the same sequence, the figures for `CC(=O)O[C@@]1([C@@H]2/C(C)=C(/OC(=O)[C@@H](O)[C@@H](CC(C)C)NC(=O)OC(C)(C)C)C(=O)C3=C(C)[C@@H](O)C[C@@](O)([C@H]2OC(=O)c2ccccc2)C3(C)C)CO[C@@H]1CCOC(=O)C(C)(C)C` were greater than 3 µM and greater than 3 µM.
Taken in the same sequence, the figures for `CC(=O)O[C@@]1([C@@H]2/C(C)=C(/OC(=O)OCc3ccccc3)C(=O)C3=C(C)[C@@H](OC(=O)[C@H](O)[C@H](CC(C)C)NC(=O)OC(C)(C)C)C[C@@](O)([C@H]2OC(=O)c2ccccc2)C3(C)C)CO[C@@H]1CCO` were 0.053 µM and 1.21 µM.
Taken in the same sequence, the figures for `CC(=O)O/C1=C(\C)[C@@H]([C@]2(OC(C)=O)CO[C@@H]2CCO)[C@H](OC(=O)c2ccccc2)[C@]2(O)C[C@H](OC(=O)[C@H](O)[C@H](CC(C)C)NC(=O)OC(C)(C)C)C(C)=C(C1=O)C2(C)C` were 0.018 µM and 1 µM.
With `CC(=O)O[C@H]1C(=O)[C@@]2(C)[C@H]([C@H](OC(=O)c3ccccc3)[C@]3(O)C[C@H](OC(=O)[C@H](O)[C@@H](NC(=O)c4ccccc4)c4ccccc4)C(C)=C1C3(C)C)[C@]1(OC(C)=O)CO[C@@H]1C[C@@H]2O` [PACLITAXEL], the half-maximal inhibitory concentration (IC50) in assay [2] amounted to 0.354 µM.
